Assay results: ChEMBL document CHEMBL1130800, “Complexation of okadaic acid: a preliminary study” (1998)

Assays:
Format in all cases: functional
Rattus norvegicus [1] = species: Rattus norvegicus; test: Decrease in tone in estrogen-primed rat uterus at 20 uM in Ca+2-free solution
How it was run: (§1)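 Uterine strips from estradiol benzoate-primed (100 μg Kg⁻¹ ip, 24 h) virgin female Wistar rats, 200-250 g, in Sund's PSS (Ca²⁺-free, Na⁺/Ca²⁺-free, or K⁺/Ca²⁺-free with KCl omitted), 32°C, 95% O₂/5% CO₂, 0.5 g resting force. One 20 μM application per strip. Isometric tension decline measured at 120 min, as % of the agent's maximal tension increase. Mean ± s.e.m.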

Rattus norvegicus [2] = species: Rattus norvegicus; test: Decrease in tone in estrogen-primed rat uterus at 20 uM in [Ca2+] free K+free solution; how it was run: as §1
Rattus norvegicus [3] = species: Rattus norvegicus; test: Decrease in tone in estrogen-primed rat uterus at 20 uM in [Ca2+] free Na+free solution; how it was run: as §1
Rattus norvegicus [4] = species: Rattus norvegicus; test: Duration of plateau(min) in estrogen-primed rat uterus at 20 uM in Ca+2-free solution
How it was run: (§2)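 Estrus-confirmed, oestrogen-primed rat uterine longitudinal strips in Ca²⁺-free, Na⁺/Ca²⁺-free or K⁺/Ca²⁺-free Sund's PSS at 32°C, gassed 95% O₂/5% CO₂. Strips equilibrated 45 min, then given repeated ACh 1 mM until responses were reproducible. A single 20 μM dose per strip. Contraction plateau duration (min) taken from isometric recordings. Mean ± s.e.m.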

Rattus norvegicus [5] = species: Rattus norvegicus; test: Duration of plateau(min) in estrogen-primed rat uterus at 20 uM in [Ca2+] free K+free solution; how it was run: as §2
Rattus norvegicus [6] = species: Rattus norvegicus; test: Duration of plateau(min) in estrogen-primed rat uterus at 20 uM in [Ca2+] free Na+free solution; how it was run: as §2
Rattus norvegicus [7] = species: Rattus norvegicus; test: Emax value in estrogen-primed rat uterus at 20 uM in [Ca2+] free Na+free solution
How it was run: (§3)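 Strips from oestrogen-primed Wistar rat uterus, 0.5 g resting force, in Sund's PSS variants (Ca²⁺-free; Na⁺- and Ca²⁺-free; K⁺- and Ca²⁺-free) at 32°C. A single 20 μM addition per strip. Maximal isometric contraction expressed as % of the maximal tension evoked by ACh 1 mM in the same strip. Mean ± s.e.m.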

Rattus norvegicus [8] = species: Rattus norvegicus; test: Emax value in estrogen-primed rat uterus at 20 uM in Ca+2-free solution; how it was run: as §3
Rattus norvegicus [9] = species: Rattus norvegicus; test: Emax value in estrogen-primed rat uterus at 20 uM in Ca+2-free K+free solution; how it was run: as §3
Rattus norvegicus [10] = species: Rattus norvegicus; test: Time to peak tension(min) in estrogen-primed rat uterus at 20 uM in Ca+2-free solution
How it was run: (§4)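 Isometric recording at 32°C of uterine strips from estrogen-primed (100 μg Kg⁻¹ ip estradiol benzoate, 24 h prior) female Wistar rats, in Ca²⁺-free, Na⁺/Ca²⁺-free or K⁺/Ca²⁺-free Sund's PSS. Each strip received one 20 μM application. Time to peak tension (min) measured from the onset of the tension increase. Mean ± s.e.m.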

Rattus norvegicus [11] = species: Rattus norvegicus; test: Time to peak tension(min) in estrogen-primed rat uterus at 20 uM in [Ca2+] free K+free solution; how it was run: as §4
Rattus norvegicus [12] = species: Rattus norvegicus; test: Time to peak tension(min) in estrogen-primed rat uterus at 20 uM in [Ca2+] free Na+free solution; how it was run: as §4

| SMILES | Decrease in tone (Rattus norvegicus [1]) | Decrease in tone (Rattus norvegicus [2]) | Decrease in tone (Rattus norvegicus [3]) | Duration of plateau (Rattus norvegicus [4]) | Duration of plateau (Rattus norvegicus [5]) | Duration of plateau (Rattus norvegicus [6]) | Emax (Rattus norvegicus [7]) | Emax (Rattus norvegicus [8]) | Emax (Rattus norvegicus [9]) | Time to peak tension (Rattus norvegicus [10]) | Time to peak tension (Rattus norvegicus [11]) | Time to peak tension (Rattus norvegicus [12]) |
| --- | --- | --- | --- | --- | --- | --- | --- | --- | --- | --- | --- | --- |
| C=C1[C@@H](O)[C@@H]2O[C@@]3(CCC2O[C@@H]1[C@@H](O)C[C@H](C)C1O[C@@]2(CCCCO2)CC[C@H]1C)CC[C@H](/C=C/[C@@H](C)[C@@H]1CC(C)=C[C@@]2(O[C@H](C[C@@](C)(O)C(=O)O)CC[C@H]2O)O1)O3 (some centres undefined) | 92.8 | 98 | 93.3 | 3.7 min | 2.9 min | 4.2 min | 186.5 | 101.7 | 135.2 | 23 min | 20.7 min | 30.3 min |
| C=C1[C@@H](O)[C@@H]2O[C@]3(CC[C@H](/C=C/[C@@H](C)[C@@H]4CC(C)=C[C@@]5(O[C@H](C[C@@](C)(O)C(=O)O)CC[C@H]5O)O4)O3)CC[C@H]2O[C@@H]1[C@@H](O)C[C@H](C)[C@H]1O[C@@]2(CCCCO2)CC[C@H]1C [OKADAIC ACID] | 85.7 | 58.1 | 94.8 | 2.1 min | 12.8 min | 3.8 min | 150.8 | 107.9 | 6.2 | 27.2 min | 28.5 min | 25.1 min |
